The source of these data is publication PMC12138107 (Acta Pharmaceutica Sinica. B, 2025).

The data set has as its system L02 cells. The experiment in a line: In vitro cytotoxicity assay on normal L02 cells. Type of data set: cell-based. Conditions: 10 μmol/L, 24 h, CCK8. A digest of the protocol:
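L02 cells grown in DMEM with 10% FBS and 1% penicillin-streptomycin at 37 °C, 5% CO2. Seeded at 5 × 10^3 cells/well, then 24 h before test compound at 10 μmol/L was added for another 24 h. Medium removed, 10% CCK8 added for 1 h at 37 °C. Absorbance read and viability calculated.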

As for `COc1nc(OCc2cccc(-c3ccccc3)c2C)ccc1CNCCNC(C)=O` [BMS-202], the “Cytotoxicity on normal L02 cells” value is reported as “obvious cytotoxicity”.
